Screening results (PubChem)
TRPML3 ag = human TRPML3 channel agonists, primary screen, cell-based, HEK293 TRPML3-YFP, Fluo-8 calcium fluorescence, 3 µM; Mucolipin-3 (Homo sapiens), Q8TDD5; hit rate 0.29% among 220,000; activation, % at 3 µM; 100% = the carbachol control signal; AID 1448, 2008;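 active = activation above its plate's cutoff, the mean activation of the plate's test wells plus 3 SD, cut at about 12% in these data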
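system = HEK293 cells stably carrying human TRPML3-YFP | doses = one concentration, 3 µM nominal, 0.3% DMSO | timing = dye loading 1 h 37 °C then 30 min ambient, 125 s read | detection = Fluo-8 calcium dye fluorescence, ex 470-495, em 515-575 nm | benchmarks = high control carbachol 87 µM, low control DMSO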
TRPN1 ag = zebrafish TRPN1 channel agonists, primary screen, cell-based, HEK293, calcium fluorescence. transient receptor potential cation channel N1 (TRPN1/NompC), Danio rerio. HEK293 zebrafish TRPN1-YFP, Fluo-8 calcium fluorescence; 100% = response to 87 µM carbachol. activation, % at 3 µM. hit rate 0.18% among 220,000. AID 1424, 2008;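 active = activation above its plate's cutoff, the mean activation of test wells on that plate plus 3 SD, cut at about 19% in these data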
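System: zebrafish TRPN1-YFP in HEK293 cells / Dosing: 3 µM single point / Timing: dye loading 1 h at 37 °C, then 30 min room temperature / Signal: Fluo-8 calcium fluorescence, excitation 470-495 nm, emission 515-575 nm / Read-out basis: percent activation from peak over basal fluorescence ratio, control-normalized / Control set: high carbachol 87 µM, low DMSO alone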
GPR7 antagonist = GPR7 receptor antagonists, primary screen, cell-based, fluorescence, single concentration. GPR7-expressing cells, fluorescence antagonist assay. Neuropeptides B/W receptor type 1 (Homo sapiens), P48145. AID 1861, 2009. inhibition, % at 4.4 µM. hit rate 1.1% among 290,000; in the data active = inhibition above about 16%, passing the limit was not always enough;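 also: cells stimulated with the agonist NPW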
LANA-H2B inh = blockers of LANA interaction with H2A/H2B – biochemical, FP readout, HTS, primary screen. Protein LANA1 (Human herpesvirus 8 type P (isolate GK18)), Q9QR71. cell-free LANA-H2A/H2B peptide, fluorescence polarization. inhibition, % (no concentration beside the values). hit rate 0.6% among 320,000; in the data active = inhibition mostly above about 10%, no sharp cut-off; inactive = mostly below about 6.7%
Target sequence (Q9QR71 whole entry, looked up): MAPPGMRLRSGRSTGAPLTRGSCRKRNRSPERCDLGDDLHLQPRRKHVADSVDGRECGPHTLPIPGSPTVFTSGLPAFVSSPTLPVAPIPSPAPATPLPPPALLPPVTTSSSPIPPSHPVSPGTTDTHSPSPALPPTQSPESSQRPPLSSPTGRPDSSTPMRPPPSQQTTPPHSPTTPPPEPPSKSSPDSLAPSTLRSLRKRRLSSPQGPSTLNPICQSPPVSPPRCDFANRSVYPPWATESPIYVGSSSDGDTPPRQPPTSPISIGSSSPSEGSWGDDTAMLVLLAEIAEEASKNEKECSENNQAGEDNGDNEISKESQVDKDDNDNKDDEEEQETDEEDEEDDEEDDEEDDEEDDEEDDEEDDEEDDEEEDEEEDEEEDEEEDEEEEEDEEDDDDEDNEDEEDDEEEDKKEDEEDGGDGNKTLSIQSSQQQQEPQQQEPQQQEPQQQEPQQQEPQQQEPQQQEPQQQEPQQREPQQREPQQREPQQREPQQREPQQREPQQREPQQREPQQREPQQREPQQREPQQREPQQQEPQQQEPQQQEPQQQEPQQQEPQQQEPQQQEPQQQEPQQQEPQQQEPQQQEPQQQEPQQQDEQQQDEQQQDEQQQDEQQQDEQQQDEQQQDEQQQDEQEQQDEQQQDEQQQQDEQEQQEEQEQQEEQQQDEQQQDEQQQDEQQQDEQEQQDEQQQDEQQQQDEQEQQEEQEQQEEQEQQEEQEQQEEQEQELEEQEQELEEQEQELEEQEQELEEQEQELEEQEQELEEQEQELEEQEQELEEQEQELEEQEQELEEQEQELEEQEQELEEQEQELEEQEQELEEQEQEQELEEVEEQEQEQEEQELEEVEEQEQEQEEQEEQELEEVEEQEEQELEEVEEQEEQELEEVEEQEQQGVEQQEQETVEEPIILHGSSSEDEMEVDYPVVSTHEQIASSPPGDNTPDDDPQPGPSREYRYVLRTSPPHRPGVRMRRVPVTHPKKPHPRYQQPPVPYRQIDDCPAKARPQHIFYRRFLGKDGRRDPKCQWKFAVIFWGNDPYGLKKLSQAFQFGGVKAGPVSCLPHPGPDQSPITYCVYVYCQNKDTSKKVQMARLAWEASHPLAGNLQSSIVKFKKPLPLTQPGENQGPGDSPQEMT
TAAR1 agonist = human TAAR1 agonists, primary screen, Fluo-8 calcium fluorescence, CHO RD-HGA16 cells; Trace amine-associated receptor 1 (Homo sapiens), Q96RJ0; vehicle wells 0%, saturating PEA agonist 100%; activation, % at 3 µM; hit rate 0.99% among 360,000; AID 624467, 2012;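 active = activation above the mean activation of all test compounds in the run plus 3 SD, cut at about 38% in these data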
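Test system: RD-HGA16 (CHO) cells co-expressing Gα16 and hTAAR1 / Benchmarks: DMSO vehicle as 0%, PEA at EC100 as 100% / Repeats: no replicates (n 1) / Measure: % activation from peak over basal fluorescence ratio, DMSO-to-PEA scaled / Timing: 17-24 h plating, Fluo-8 75 min 37 °C, 30 min RT / Technique: kinetic Fluo-8 calcium fluorescence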
TAAR1 antagonist = human TAAR1 antagonists, primary screen, Fluo-8 calcium fluorescence, CHO RD-HGA16 cells | Trace amine-associated receptor 1 (Homo sapiens), Q96RJ0 | antagonist | inhibition, % at 3 µM | hit rate 1.5% among 360,000;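 active = inhibition above a per-plate cutoff, the mean inhibition of test compounds on that plate plus 3 SD, cut at about 49% in these data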
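Test system: RD-HGA16 CHO cells with stable hTAAR1 and Gα16 / Probe or stimulus: EC80 β-phenethylamine stimulus / Times: seeding 17-24 h prior, 75-min 37 °C, 30-min RT dye loading / Detection: Fluo-8 calcium-sensitive fluorescence / Read-out basis: % inhibition scaled between DMSO and EC80 PEA controls / Repeats: singlicate, one well per test compound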
GPR7 antag cf = GPR7 receptor antagonists, confirmation, cell-based, fluorescence, single concentration; shares compounds with GPR7 antagonist; GPR7-expressing cells, calcium fluorescence antagonist mode; inhibition, % at 4.4 µM; hit rate 52% among 2,400; in the data active = inhibition above about 24%;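 also: stimulated with the GPR7 agonist NPW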
MCHR1 antagonist = MCHR1 antagonists in cells, counter-screen for GPR7 antagonist project, cell-based, fluorescence, human; MCHR1-expressing cells, fluorescence antagonist assay; inhibition, % at 4.4 µM; shares compounds with GPR7 antagonist; AID 2148, 2009; hit rate 62% among 2,400; in the data active = inhibition above about 22%
A number is an active result. Hits are enriched below; roughly 3.4% of the tested compounds scored in any of these assays.

Results for O=C(Cc1n[nH]c(=O)c2ccccc12)N1CCN(c2ccc(F)cc2)CC1 ?
TRPML3 ag: inactive; TRPN1 ag: inactive; GPR7 antagonist: 22; LANA-H2B inh: inactive; TAAR1 agonist: inactive; TAAR1 antagonist: inactive; GPR7 antag cf: inactive; MCHR1 antagonist: inactive

How did CCCCNC(=NCc1cccc(C(F)(F)F)c1)Nc1ccccc1 do in these assays?
GPR7 antagonist: 44; LANA-H2B inh: inactive; TAAR1 agonist: inactive; TAAR1 antagonist: inactive; GPR7 antag cf: 49; MCHR1 antagonist: 31

What do the screens show for `CC(C)(C)c1ccc(C(=O)N2CCC(C(=O)c3ccccc3)CC2)cc1`?
GPR7 antagonist: 41; LANA-H2B inh: inactive; TAAR1 agonist: inactive; TAAR1 antagonist: inactive; GPR7 antag cf: 39; MCHR1 antagonist: 38

How did Cc1nc(NC(=O)COC(=O)c2cccs2)c(Cl)cc1Cl do in these assays?
TAAR1 agonist: inactive; TAAR1 antagonist: inactive

How did COc1ccccc1NC(=O)COC(=O)C12CC3CC(CC(Cl)(C3)C1)C2 do in these assays?
TRPML3 ag: inactive; TRPN1 ag: inactive; GPR7 antagonist: inactive; LANA-H2B inh: inactive; TAAR1 agonist: inactive; TAAR1 antagonist: inactive

Results for COc1ccc(C(=O)N(C)[C@H]2C[C@H]3c4[nH]c5c(-c6ccccc6)cccc5c4CCN3C(=O)[C@H]2[C@H](C)O)cc1 ?
TAAR1 agonist: inactive; TAAR1 antagonist: inactive

How did C[C@H]1CC[C@H]2C(=O)N3[C@H](c4ccccc4Br)[C@@H](C)CC[C@H]3C(=O)N2[C@@H]1c1ccccc1Br do in these assays?
TRPML3 ag: inactive; TRPN1 ag: inactive; GPR7 antagonist: 29; LANA-H2B inh: inactive; GPR7 antag cf: 57; MCHR1 antagonist: 59

Results for CCN(CC(=O)Nc1c(F)cccc1F)C(=O)c1cc(S(=O)(=O)N(CC)CC)ccc1N1CCCCC1 ?
GPR7 antagonist: 29; LANA-H2B inh: inactive; TAAR1 agonist: inactive; TAAR1 antagonist: inactive; GPR7 antag cf: 32; MCHR1 antagonist: 26

Results for O=c1c2ccccc2n(CC(O)CN2CCOCC2)c2ccccc12 (stereo not given) ?
GPR7 antagonist: 42; LANA-H2B inh: inactive; TAAR1 agonist: inactive; TAAR1 antagonist: inactive; GPR7 antag cf: inactive; MCHR1 antagonist: inactive

Results for O=C(COCc1ccccc1)N[C@@H]1c2ccccc2CC[C@H]1OCc1ccccc1 ?
TAAR1 agonist: inactive; TAAR1 antagonist: inactive

Results for CCc1ccc(Nc2n[n+](-c3ccccc3)c(-c3c(Cl)cccc3Cl)s2)cc1 ?
GPR7 antagonist: 45; LANA-H2B inh: inactive; TAAR1 agonist: 59; TAAR1 antagonist: 92; GPR7 antag cf: 60; MCHR1 antagonist: 73

Results for O=C(NCc1ccccc1)[C@@H]1CCCN1C(=O)[C@H]1CCCN1C(=O)c1ccccc1F ?
TAAR1 agonist: inactive; TAAR1 antagonist: inactive

Results for CC(NCC(=O)NC(=O)NC1CCCC1)c1ccc(Cl)cc1Cl (stereo not given) ?
LANA-H2B inh: inactive; TAAR1 agonist: inactive; TAAR1 antagonist: inactive

How did CC(C)C(NC(=O)c1ccc(C(C)(C)C)cc1)C(=O)NCC(c1ccccc1)N(C)C (stereo not given) do in these assays?
TRPML3 ag: inactive; TRPN1 ag: inactive; GPR7 antagonist: 22; LANA-H2B inh: inactive; TAAR1 agonist: inactive; TAAR1 antagonist: inactive; GPR7 antag cf: inactive; MCHR1 antagonist: inactive
